Series [1] in a line: Inhibition of rat serum BuChE using butyrylthiocholine iodide as substrate measured after 15 mins by Ellman's method. A general note: In Ellman's method for cholinesterases, released thiocholine reacts with DTNB.
Series [2] deals with T1, Amine oxidase [flavin-containing] B (Homo sapiens, UniProt P27338).
T1 sequence (P27338 whole entry): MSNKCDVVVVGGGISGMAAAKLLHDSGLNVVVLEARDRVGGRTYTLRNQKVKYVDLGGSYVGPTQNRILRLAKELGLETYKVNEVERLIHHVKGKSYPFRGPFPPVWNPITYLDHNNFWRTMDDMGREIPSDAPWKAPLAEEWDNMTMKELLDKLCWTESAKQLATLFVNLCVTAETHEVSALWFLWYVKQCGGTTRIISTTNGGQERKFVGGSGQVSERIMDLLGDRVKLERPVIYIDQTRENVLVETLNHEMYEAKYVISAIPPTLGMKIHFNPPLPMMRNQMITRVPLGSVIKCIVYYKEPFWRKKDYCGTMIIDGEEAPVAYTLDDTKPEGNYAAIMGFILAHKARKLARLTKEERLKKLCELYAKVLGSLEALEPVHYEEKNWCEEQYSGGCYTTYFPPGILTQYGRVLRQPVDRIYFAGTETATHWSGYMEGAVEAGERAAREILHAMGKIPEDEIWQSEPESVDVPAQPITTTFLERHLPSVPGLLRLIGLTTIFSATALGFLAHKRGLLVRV
The series can be described thus: Inhibition of recombinant human MAO-B using kynuramine as substrate after 30 mins by fluorescence assay.

The species named for the next series is Rattus norvegicus. In words: Inhibition of rat serum BuChE using butyrylthiocholine iodide as substrate measured at 50 uM after 15 mins by Ellman's method relative to control. The method, boiled down: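 Rat serum (25%) as enzyme source; modified Ellman method in […] pH 7.4 with 1 mmol/L butyrylthiocholine iodide and 0.2% DTNB; 37 °C for 15 min, absorbance at 405 nm. Percent inhibition at 50 µM test compound, each concentration in triplicate.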

The target of series [3] is Amyloid-beta precursor protein (Homo sapiens) (UniProt P05067). In words: Inhibition of self-induced aggregation of amyloid beta (1 to 42) (unknown origin) at 25 uM after 24 hrs by thioflavin T fluorescence-based fluorometric method relative to control. The method, boiled down: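 Aβ1-42 pretreated in HFIP 24 h at room temperature, dried, redissolved in DMSO. Peptide (25 µM final) incubated with compound (25 µM final) in 50 mM phosphate pH 7.4 for 24 h at 37 °C. ThT (5 µM) added in 50 mM glycine-NaOH pH 8.5; fluorescence read at ex 446/em 490 nm. Inhibition = (1 − IFi/IFc)×100 after background subtraction, triplicate.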

Series [4] is described as follows: Effective permeability of the compound at 100 ug/ml after 18 hrs by PAMPA-BBB assay.
Another series is filed under the species Homo sapiens. The series can be described thus: Selectivity index, ratio of IC50 for recombinant human MAO-A to IC50 for recombinant human MAO-B. The method, boiled down:
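Ratio of IC50s, each from a sigmoidal curve of initial kynuramine oxidation rate versus log inhibitor concentration. Curves used six concentrations within 0-100 µM, spanning at least three orders of magnitude. IC50s determined in triplicate.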

Series [5] concerns the target T2, Amine oxidase [flavin-containing] A (Homo sapiens, UniProt P21397).
T2 sequence (P21397 whole entry): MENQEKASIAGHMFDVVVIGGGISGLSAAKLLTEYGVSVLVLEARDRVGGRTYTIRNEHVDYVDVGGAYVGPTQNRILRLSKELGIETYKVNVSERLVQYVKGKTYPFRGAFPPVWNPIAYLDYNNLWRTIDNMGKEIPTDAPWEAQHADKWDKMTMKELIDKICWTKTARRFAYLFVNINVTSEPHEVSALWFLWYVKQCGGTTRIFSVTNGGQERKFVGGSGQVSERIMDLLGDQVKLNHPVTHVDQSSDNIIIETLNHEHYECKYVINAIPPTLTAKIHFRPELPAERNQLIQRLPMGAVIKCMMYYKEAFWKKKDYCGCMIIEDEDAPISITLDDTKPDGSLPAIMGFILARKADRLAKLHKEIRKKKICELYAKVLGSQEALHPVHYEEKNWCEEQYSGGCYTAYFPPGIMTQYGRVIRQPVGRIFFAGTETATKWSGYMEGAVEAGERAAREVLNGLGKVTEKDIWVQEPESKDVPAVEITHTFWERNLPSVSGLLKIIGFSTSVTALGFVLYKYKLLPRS
In words: Inhibition of recombinant human MAO-A using kynuramine as substrate after 30 mins by fluorescence assay.

The target of series [6] is Acetylcholinesterase (Electrophorus electricus) (UniProt O42275). In words: Mixed type inhibition of Electrophorus electricus AChE at 0.1 to 0.5 uM using varying levels of acetylthiocholine iodide as substrate incubated for 15 mins followed by substrate addition by Lineweaver-Burk plot analysis.
A further series addresses Acetylcholinesterase (Electrophorus electricus, UniProt O42275). In words: Inhibition of Electrophorus electricus AChE using acetylthiocholine iodide as substrate measured after 15 mins by Ellman's method.
Series [7] is described as follows: Antioxidant activity assessed as trolox equivalents of AAPH radical scavenging activity at 5 uM preincubated for 15 mins followed by AAPH addition measured every min for 90 mins by ORAC-FL assay. In kind it is functional. The method, boiled down:
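ORAC-FL in 75 mM phosphate buffer pH 7.4, 200 µL final. Sample plus fluorescein (150 nM final) pre-incubated 15 min at 37 °C, then AAPH added (12 mM final). Fluorescence read every minute for 90 min, ex 485/em 535 nm, normalized to FL+AAPH blank. Trolox standard 1-8 µM final; values given as µM Trolox equivalent per µM compound. Duplicate wells, at least three independent assays.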

The target of series [8] is T1, Amine oxidase [flavin-containing] B. The series can be described thus: Inhibition of recombinant human MAO-B at 10 uM using kynuramine as substrate after 30 mins by fluorescence assay relative to control. To be noted: 0.5 h. The method, boiled down: (§1)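 Recombinant human MAO-A or MAO-B, kynuramine substrate (45 µM for MAO-A, 30 µM for MAO-B), in 100 mM potassium phosphate pH 7.40 with 20.2 mM KCl and under 4% DMSO. Enzyme (7.5 µg/mL) starts the reaction; 30 min at 37 °C. Stopped with NaOH plus water, centrifuged, supernatant fluorescence read at ex 310/em 400 nm. Percent inhibition at 10 µM.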

The target in series [9] is T2, Amine oxidase [flavin-containing] A. The series can be described thus: Inhibition of recombinant human MAO-A at 10 uM using kynuramine as substrate after 30 mins by fluorescence assay relative to control. To be noted: 0.5 h. The method, boiled down:
as §1

4 compounds from ChEMBL document CHEMBL4219111, “Multifunctional 5,6-dimethoxybenzo[d]isothiazol-3(2H)-one-N-alkylbenzylamine derivatives with acetylcholinesterase, monoamine oxidases and β-amyloid aggregation inhibitory activities as potential agents against Alzheimer's disease” (Bioorg Med Chem, 2018) can be followed below.

Molecules are shown by their SMILES. Active and inactive are the calls of the source. The calls are words filed in the database; no cut-off is given here.

Acetylcholinesterase, sequence (O42275 whole entry): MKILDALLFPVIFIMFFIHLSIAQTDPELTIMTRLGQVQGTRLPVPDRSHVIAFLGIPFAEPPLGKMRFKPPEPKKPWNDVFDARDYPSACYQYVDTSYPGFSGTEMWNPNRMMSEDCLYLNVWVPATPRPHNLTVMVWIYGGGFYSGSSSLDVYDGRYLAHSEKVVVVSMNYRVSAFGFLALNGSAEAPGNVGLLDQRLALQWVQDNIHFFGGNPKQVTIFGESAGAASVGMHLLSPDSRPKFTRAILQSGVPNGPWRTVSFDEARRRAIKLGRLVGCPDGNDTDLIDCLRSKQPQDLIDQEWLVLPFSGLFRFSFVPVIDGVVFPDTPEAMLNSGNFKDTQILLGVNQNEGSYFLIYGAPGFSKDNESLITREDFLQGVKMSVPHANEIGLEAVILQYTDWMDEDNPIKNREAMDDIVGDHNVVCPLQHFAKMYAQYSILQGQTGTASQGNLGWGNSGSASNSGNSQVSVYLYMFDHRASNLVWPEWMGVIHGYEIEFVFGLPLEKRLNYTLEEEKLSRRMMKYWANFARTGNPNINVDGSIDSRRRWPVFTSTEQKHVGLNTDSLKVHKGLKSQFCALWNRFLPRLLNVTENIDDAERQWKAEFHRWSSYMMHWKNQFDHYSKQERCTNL
Amyloid-beta precursor protein (Homo sapiens), sequence (P05067 whole entry): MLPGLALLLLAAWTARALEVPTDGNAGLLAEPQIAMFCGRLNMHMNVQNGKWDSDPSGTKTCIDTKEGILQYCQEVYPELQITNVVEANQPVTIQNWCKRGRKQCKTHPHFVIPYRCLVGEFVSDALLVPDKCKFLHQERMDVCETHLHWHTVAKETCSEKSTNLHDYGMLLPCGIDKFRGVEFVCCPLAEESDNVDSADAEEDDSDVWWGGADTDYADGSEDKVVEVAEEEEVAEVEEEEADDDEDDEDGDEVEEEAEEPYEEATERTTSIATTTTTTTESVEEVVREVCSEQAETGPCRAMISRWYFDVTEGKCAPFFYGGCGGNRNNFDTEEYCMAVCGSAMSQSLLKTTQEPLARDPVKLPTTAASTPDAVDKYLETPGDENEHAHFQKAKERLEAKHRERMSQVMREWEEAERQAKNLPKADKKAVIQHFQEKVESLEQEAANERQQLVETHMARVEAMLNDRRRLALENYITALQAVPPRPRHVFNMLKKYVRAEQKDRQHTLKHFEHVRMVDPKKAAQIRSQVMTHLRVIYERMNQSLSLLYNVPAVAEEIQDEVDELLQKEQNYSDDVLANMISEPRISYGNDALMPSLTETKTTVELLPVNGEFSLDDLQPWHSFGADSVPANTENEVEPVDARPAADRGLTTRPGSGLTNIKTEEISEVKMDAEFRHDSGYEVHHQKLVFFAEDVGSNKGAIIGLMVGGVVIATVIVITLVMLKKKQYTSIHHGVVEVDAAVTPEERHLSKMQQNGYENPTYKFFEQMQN
Acetylcholinesterase (Electrophorus electricus), sequence (O42275 24-633 limits assumed): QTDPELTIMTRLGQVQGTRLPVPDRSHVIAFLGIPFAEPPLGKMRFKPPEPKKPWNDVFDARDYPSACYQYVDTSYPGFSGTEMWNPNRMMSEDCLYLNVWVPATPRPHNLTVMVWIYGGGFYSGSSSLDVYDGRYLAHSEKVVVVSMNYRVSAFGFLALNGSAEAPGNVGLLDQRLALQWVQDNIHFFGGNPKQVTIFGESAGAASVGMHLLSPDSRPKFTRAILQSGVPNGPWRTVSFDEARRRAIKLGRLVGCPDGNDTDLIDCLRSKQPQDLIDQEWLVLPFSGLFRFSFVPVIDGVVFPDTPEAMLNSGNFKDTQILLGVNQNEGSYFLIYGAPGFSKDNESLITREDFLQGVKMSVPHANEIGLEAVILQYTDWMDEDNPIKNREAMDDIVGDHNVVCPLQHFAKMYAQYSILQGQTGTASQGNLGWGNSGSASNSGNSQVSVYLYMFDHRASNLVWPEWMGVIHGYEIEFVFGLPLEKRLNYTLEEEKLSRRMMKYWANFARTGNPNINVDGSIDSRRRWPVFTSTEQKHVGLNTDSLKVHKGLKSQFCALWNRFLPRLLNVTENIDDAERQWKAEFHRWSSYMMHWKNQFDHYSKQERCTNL

In turn, `COc1cc2c(cc1OC)C(=O)C(CC1CCN(Cc3ccccc3)CC1)C2` (stereo not drawn) [DONEPEZIL] gave an IC50 in [1] of 21.4 µM.
On to `CCN(CCCCCCn1sc2cc(OC)c(OC)cc2c1=O)Cc1ccccc1`, for which the concentration for half-maximal inhibition (IC50) came out at 20.1 µM in series [2], 8.2 µM in [5] and 0.29 µM against Acetylcholinesterase. Also, the figures for the inhibition (in the series listed under Rattus norvegicus; in series [3]) were 48.2% and 35.4%, respectively. The same compound showed a Papp at 18 h, 100 ug/ml in series [4] of 15.6 ×10⁻⁶ cm/s. Also, the Ratio IC50 in the series filed under Homo sapiens was 0.41. Further, the inhibition result in series [6] was “Active”. Moreover, the Activity in series [7] amounted to 0.27 equiv.
With `CCN(CCCCCCn1sc2cc(OC)c(OC)cc2c1=O)Cc1ccccc1OC`, the inhibition in the series filed under Rattus norvegicus was 46.9%; in [3] it was 48%. Further, the inhibition at 10 µM in series [8] was 43.8%. The compound also showed an apparent permeability coefficient (Papp) at 18 h, 100 ug/ml in series [4] of 4.32 ×10⁻⁶ cm/s. In addition, the half-maximal inhibitory concentration (IC50) in [5] worked out at 7.9 µM; against Acetylcholinesterase it was 0.46 µM. Also, in series [7], the Activity turned out to be 0.28 equiv.
Regarding `COc1ccccc1CN(C)CCCCCCn1c(=O)c2cc(OC)c(OC)cc2[s+]1[O-]` (stereo not drawn), the inhibition at 10 µM amounted to 23.8% in [9] and 12.2% in series [8]. Further, the inhibition in the series filed under Rattus norvegicus stood at 28.7%; in [3], 38%. At Acetylcholinesterase, this compound yielded a 50% inhibitory concentration (IC50) of 0.8 µM. Further, the Activity in [7] stood at 0.33 equiv.

For orientation: IC50 means the concentration that inhibits the measured activity by half. By inhibition is commonly meant the drop in the measured response relative to a control, in per cent. A word on the Papp: it is a coefficient for how fast a substance crosses the barrier. Low readings indicate poor permeation, high ones ready permeation.
